# Test results: article PMC6105922 (Rheumatology (Oxford, England), 2018)
# Columns and labels:
# serum urate (sUA) = assay: Serum urate; type: in vivo, human; conditions: for Proportion of subjects with sUA ⩽6.0 mg/dl at 4 h after treatment: pooled cohorts
# urinary uric acid = assay: Urinary uric acid excretion; type: in vivo, human; conditions: for FEUA (fractional excretion of uric acid) relative to baseline: data not shown; for Mean maximum ReUR (urinary uric acid excretion rate) relative to baseline: in vivo
# Summary of the method: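 Oral dosing was once daily after breakfast over 7-day periods in hyperuricaemic Japanese men. Total-catch urine was collected on days −1, 7, 14, 21 and 28, with 240 ml water drunk on rising, within 2 h before dosing. The urinary uric acid excretion rate (mg/h) and fractional excretion (%) were calculated per 24-h collection and compared with baseline.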
# [1] = Plasma and urine pharmacokinetics of verinurad; type: in vivo; conditions: human, oral
# Summary of the method: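 Japanese men with gout or asymptomatic hyperuricaemia (sUA ≥8 mg/dl) took oral drug once daily after breakfast, alone or with febuxostat 10, 20 or 40 mg, over 7-day periods. Serial plasma and total-catch urine were taken on days −1, 7, 14, 21 and 28. Plasma was protein-precipitated and urine water-diluted, both assayed by HPLC-MS/MS.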
# [2] = Safety: adverse events, serum creatinine, laboratory evaluations; type: in vivo, human
# Summary of the method: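 Males aged 21–65 were dosed orally once daily after breakfast for 7-day periods and followed to day 42. Monitoring covered adverse events (MedDRA v18.0), clinical laboratory tests including serum creatinine, vital signs, ECGs and physical examinations. An independent committee was to adjudicate serious renal events. Clinically relevant laboratory abnormalities were graded by Rheumatology Common Toxicity Criteria v2.0. Results are descriptive, in everyone given at least one dose.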
"half-life ([1]; plasma, mean t½, varying verinurad doses alone or in combination with febuxostat) [h]",CL renal ([1]; urine and plasma) [mL/min],Compound,Subjects achieving sUA ⩽6.0 mg/dl 4 h after treatment (serum urate (sUA); benzbromarone 50 mg alone),"sUA-lowering effect (serum urate (sUA); benzbromarone 50 mg, Cohort 6)",Proportion of subjects with sUA ⩽6.0 mg/dl at 4 h after treatment (serum urate (sUA); febuxostat 10 mg alone) [%],Proportion of subjects with sUA ⩽6.0 mg/dl at 4 h after treatment (serum urate (sUA); febuxostat 40 mg alone) [%],FEUA (fractional excretion of uric acid) relative to baseline (urinary uric acid),Mean maximum ReUR (urinary uric acid excretion rate) relative to baseline (urinary uric acid),Subjects achieving sUA ⩽6.0 mg/dl 4 h after treatment (serum urate (sUA); verinurad 10 or 15 mg alone),Subjects with sCr elevation ⩾1.5 × baseline ([2]; verinurad 2.5 mg or verinurad 15 mg alone (cohort 5)),"Tolerability ([2]; verinurad 2.5 mg to 15 mg, no withdrawals due to adverse events)"
,,CCc1oc2ccccc2c1C(=O)c1cc(Br)c(O)c(Br)c1 [benzbromarone],All subjects,generally similar in sUA-lowering effect to verinurad 5 mg combined with febuxostat 20 mg,,,,,,,
,,"Cc1nc(-c2ccc(OCC(C)C)c(C#N)c2)sc1C(=O)O [febuxostat, reference compound]",,,20.8,83.3,reduced,reduced,,,
13 to 24,12.4 to 15.1,CC(C)(Sc1ccncc1-c1ccc(C#N)c2ccccc12)C(=O)O [verinurad],,,,,increased in a dose-dependent manner,increased,All subjects,Two subjects,well tolerated
